Laboratory results published in ChEMBL document CHEMBL1781999, “Lead optimization of aryl and aralkyl amine-based triazolopyrimidine inhibitors of Plasmodium falciparum dihydroorotate dehydrogenase with antimalarial activity in mice” (J Med Chem, 2011).
Values after ≈ are worked out from the molar mass of the structure shown.

What was measured:
[1] = molecular target: T1, Dihydroorotate dehydrogenase (Plasmodium falciparum, UniProt Q54A96); assay: Inhibition of His6-tagged recombinant Plasmodium falciparum dihydroorotate dehydrogenase expressed in Escherichia coli using L-dihydroorotate as substrate after 5 to 10 mins by DCIP dye-based assay
T1 sequence (Q54A96 whole entry): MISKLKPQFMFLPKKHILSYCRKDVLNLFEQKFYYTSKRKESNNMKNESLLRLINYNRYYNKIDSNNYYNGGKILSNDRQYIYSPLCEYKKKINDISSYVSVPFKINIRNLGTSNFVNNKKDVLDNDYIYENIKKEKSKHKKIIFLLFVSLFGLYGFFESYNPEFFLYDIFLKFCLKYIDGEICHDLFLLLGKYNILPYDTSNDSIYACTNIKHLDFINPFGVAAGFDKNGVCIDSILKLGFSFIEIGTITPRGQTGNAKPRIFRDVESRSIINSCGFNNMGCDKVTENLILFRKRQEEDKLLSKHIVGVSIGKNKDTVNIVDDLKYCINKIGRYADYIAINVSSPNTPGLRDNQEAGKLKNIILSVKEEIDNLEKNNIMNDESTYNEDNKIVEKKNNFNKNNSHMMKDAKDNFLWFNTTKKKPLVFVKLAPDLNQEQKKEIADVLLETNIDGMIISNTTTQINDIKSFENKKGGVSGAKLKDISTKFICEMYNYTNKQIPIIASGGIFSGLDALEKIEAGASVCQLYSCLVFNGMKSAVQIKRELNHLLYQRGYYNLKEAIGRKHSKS

[2] = molecular target: Dihydroorotate dehydrogenase (quinone), mitochondrial (Homo sapiens, UniProt Q02127); assay: Inhibition of His6-tagged recombinant human dihydroorotate dehydrogenase expressed in Escherichia coli using L-dihydroorotate as substrate after 5 to 10 mins by DCIP dye-based assay
Dihydroorotate dehydrogenase (quinone), mitochondrial, sequence (Q02127 whole entry): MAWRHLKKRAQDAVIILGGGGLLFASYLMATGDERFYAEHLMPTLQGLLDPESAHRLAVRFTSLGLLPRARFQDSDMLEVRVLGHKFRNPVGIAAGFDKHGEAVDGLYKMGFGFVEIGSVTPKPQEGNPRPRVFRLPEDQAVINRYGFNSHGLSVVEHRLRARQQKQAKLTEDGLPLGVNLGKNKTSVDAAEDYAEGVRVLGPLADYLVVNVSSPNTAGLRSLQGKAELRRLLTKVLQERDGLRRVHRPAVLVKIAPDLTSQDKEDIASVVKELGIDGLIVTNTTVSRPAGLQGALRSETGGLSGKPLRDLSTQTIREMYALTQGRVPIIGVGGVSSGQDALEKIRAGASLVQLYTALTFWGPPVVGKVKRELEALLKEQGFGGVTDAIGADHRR

Plasmodium falciparum = assay: Antimalarial activity against Plasmodium falciparum 3D7 infected in human A positive erythrocytes by [3H]hypoxanthine uptake assay in presence of serum in medium; type: functional, organism-based
Summary of the method: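 Growth read by [3H]-hypoxanthine uptake. Each concentration run in quadruplicate and fitted to a four-parameter variable-slope log[I]-response model for 50% growth inhibition.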

[3] = Inhibition of His6-tagged recombinant Plasmodium berghei dihydroorotate dehydrogenase expressed in Escherichia coli using L-dihydroorotate as substrate after 10 to 15 mins by DCIP dye-based assay; details: in the assay text read “5 to 10 mins” for “10 to 15 mins”
Summary of the method: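 Truncated soluble enzyme lacking the N-terminal membrane domain. Final concentrations: 0.2 mM L-dihydroorotate, 0.02 mM CoQD, 0.12 mM DCIP. Reaction started with 10 nM enzyme and read at 600 nm for 5–10 min at 20 °C. Inhibitor 0.01–100 μM in 3-fold steps, in triplicate. IC50 from a three-parameter fit of vi/vo from initial rates.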

[4] = Inhibition of His6-tagged recombinant Plasmodium berghei dihydroorotate dehydrogenase expressed in Escherichia coli using L-dihydroorotate as substrate after 5 to 10 mins by DCIP dye-based assay
[5] = Aqueous solubility of the compound in phosphate buffer at pH 6.5; type: physicochemical
Summary of the method: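 Non-equilibrium solubility. Concentrated DMSO stocks were diluted into pH 6.5 phosphate buffer (final DMSO 1% v/v) and precipitation was monitored by nephelometry. Solubility is given as the concentration range just before a turbidity signal rose above background.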

[6] = Plasma protein binding in human by albumin chromatographic method; type: ADME, cell-free; details: read-out: PPB (converted)
Liver microsomes = assay: Intrinsic clearance in human liver microsome assessed per mg of protein at 1 uM after 60 mins by LC-MS analysis; type: ADME; details: microsomes, 1 h, 1 µM
Summary of the method: (§1)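 Microsomal stability. Compound at 1 μM with liver microsomes (0.4 mg/mL protein) in 0.1 M phosphate pH 7.4 at 37 °C. Started with an NADPH-regenerating system plus MgCl2; controls lacked NADPH. Quenched with cold acetonitrile at time points up to 60 min. Parent loss measured by LC-MS and fitted to exponential decay to give CLint.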

Liver = assay: Intrinsic clearance in mouse liver microsome assessed per mg of protein at 1 uM after 60 mins by LC-MS analysis; type: ADME; details: microsomes, 1 h
Summary of the method: as §1

[7] = Partition coefficient, log D of the compound at pH 7.4 by UV-HPLC analysis; details: octanol/water
[8] = phosphate buffer, read-out: solubility

| Compound | IC50 [1] [µM] | IC50 [2] [µM] | EC50 (Plasmodium falciparum) [µM] | IC50 [3] [µM] | other results |
| --- | --- | --- | --- | --- | --- |
| FC(F)(F)c1ccc(Nc2cc(Cl)nc3ncnn23)cc1 | 0.17 | > 100 | 3.4 | 0.13 | – |
| CCc1c(C)nc2ncnn2c1Nc1ccc(C(C)C)cc1 | 1.7 | > 100 | > 10 | 4.5 | – |
| Cc1cc(NCc2ccc(C(F)(F)F)cc2)n2ncnc2n1 | > 100 | – | – | – | IC50 [4]: > 100 µM |
| Cc1cc(Nc2ccc(SC(F)(F)F)cc2)n2ncnc2n1 | 0.61 | > 50 | 0.27 | 1.2 | solubility [5, 8]: 5 µM (≈ 1.63 µg/mL); fraction unbound [6]: 0.039; CL (Liver microsomes): < 5 µL/min/mg; CL (Liver): 119 µL/min/mg |
| Cc1cc(Nc2ccc3ccccc3c2)n2ncnc2n1 | – | – | – | – | solubility [5, 8]: 45 µM (≈ 12.4 µg/mL); logD [7]: 3.2; fraction unbound [6]: 0.062 |
| Cc1cc(NCc2ccccc2)n2ncnc2n1 | > 100 | – | > 10 | – | – |
| Cc1cc(NC2CCCCC2)n2ncnc2n1 | > 100 | – | – | – | – |
| CCc1c(C)nc2ncnn2c1Nc1ccc(OC(F)(F)F)cc1 | – | > 100 | > 10 | 5.7 | – |
| Cc1cc(NC2CCCC2)n2ncnc2n1 | > 100 | – | – | – | – |
| Cc1cc(Nc2ccc(C(F)(F)F)c(C(F)(F)F)c2)n2ncnc2n1 | 0.54 | – | 2.3 | 0.55 | – |
| Cc1cc(NCCCc2ccccc2)n2ncnc2n1 | 26 | – | 25 | – | IC50 [4]: > 100 µM |
| Cc1cc(NC2CCC2)n2ncnc2n1 | > 100 | – | – | – | – |
| Cc1cc(Nc2ccc(N(C)C)cc2)n2ncnc2n1 | 0.82 | > 100 | 2.7 | 12 | solubility [5, 8]: 93 µM (≈ 25 µg/mL); logD [7]: 2.2; CL (Liver microsomes): 9 µL/min/mg; CL (Liver): 226 µL/min/mg |
| Cc1cc(NC2CCc3cc(Cl)ccc3C2)n2ncnc2n1 (stereo not given) | 0.67 | – | 10 | – | IC50 [4]: 10 µM |
| Cc1cc(Nc2ccc(C3CC3)cc2)n2ncnc2n1 | 0.42 | > 100 | 1.4 | 2.9 | solubility ([5]; buffer): > 377 µM; logD [7]: 2.7; fraction unbound [6]: 0.132; CL (Liver microsomes): 53 µL/min/mg; CL (Liver): 287 µL/min/mg |
| Cc1cc(NC2Cc3ccc(Br)cc3C2)n2ncnc2n1 (stereo not given) | 1.2 | > 50 | 6.6 | 3.3 | – |
| Cc1cc(NC2CC2)n2ncnc2n1 | > 100 | – | – | – | – |
| Cc1cc(NC2CCCCCCCCCCC2)n2ncnc2n1 | 58 | – | – | – | – |
| CCc1nc(N)nc(N)c1-c1ccc(Cl)cc1 [PYRIMETHAMINE] | – | – | 0.023 | – | fraction unbound [6]: 0.13 |
| FC(F)(F)c1ccc(Nc2cc(C(F)(F)F)nc3ncnn23)cc1 | 1.7 | > 100 | > 10 | 2.3 | – |
| COc1cc2c(cc1OC)CC(Nc1cc(C)nc3ncnn13)C2 | 4.6 | – | 7.7 | 41 | – |
| Cc1cc(NCCc2ccccc2)n2ncnc2n1 | 15 | – | > 20 | 27 | – |
| Cc1cc(NC2CCCCCC2)n2ncnc2n1 | > 100 | – | – | – | – |
| CCCCc1ccc(Nc2cc(C)nc3ncnn23)cc1 | 0.28 | > 100 | 4.8 | 5.25 | solubility [5, 8]: 11 µM (≈ 3.09 µg/mL); logD [7]: 3.6; fraction unbound [6]: 0.033; CL (Liver microsomes): 36 µL/min/mg |
| CCCc1ccc(Nc2cc(C)nc3ncnn23)cc1 | 0.99 | > 100 | 6.8 | 9 | solubility [5, 8]: 187 µM (≈ 50 µg/mL); logD [7]: 3.1; fraction unbound [6]: 0.065; CL (Liver microsomes): 36 µL/min/mg |
